Laboratory results reported in publication PMC3018560 (Antiviral research, 2010).

Tests used:
HIV = details: anti-HIV agent, patients; ref Fischl et al., 1994; cited from earlier work
[1] = mouse; ref Alonzi et al., 2008; cited from earlier work
[2] = system: DENV (serotype 2, TSV01 strain); assay: Dengue viremia model in AG129 mouse, plasma virus titer by plaque assay; type: in vivo; details: AG129 mice
Outline: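 AG129 mice (lacking type I and type II interferon receptors), 7 to 8 weeks old, 6 per dosing group, challenged i.p. with 5×10^6 pfu/mouse. Ribavirin dosed once daily and imino sugars twice daily at 12 hr intervals for 3 consecutive days post-infection; PBS to controls. Plasma virus titer by plaque assay on blood drawn day 3. Reported as average and standard deviation; student t test versus PBS control.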

[3] = human; ref Lindahl et al., 2005; cited from earlier work

For `CCCCN1C[C@H](O)[C@@H](O)[C@H](O)[C@H]1CO` [NBDNJ], the “Antiviral efficacy in phase II clinical trial” value (HIV) is given as “did not demonstrate any antiviral efficacy” and the T1/2 [1] is given as 1.34 h.
In the case of `NC(=O)c1ncn([C@@H]2O[C@H](CO)[C@@H](O)[C@H]2O)n1` [ribavirin], the “Effect on viremia of dose increase” value ([2]; ribavirin dose raised from 40mg/kg to 80mg/kg) is given as “did not improve its antiviral effect”, the Effect on viremia ([2]; ribavirin oral 40mg/kg once daily alone, 3 days (Fig. 5A)) is given as “did not reduce viremia” and the Systematic concentration [3] is given as ~ 15 μM.
